Reference: ChEMBL document CHEMBL4425191, “Design, synthesis and biological evaluation of photoaffinity probes of antiangiogenic homoisoflavonoids” (2016)

Key:
Format in all cases: functional
[1] = Antiproliferative activity against human HREC cells after 48 hrs by alamar blue based fluorescence assay
Method in brief: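 Human retinal microvascular endothelial cells at passages 5–8, 2,500 per well, rested 24 h, then given test compound (0.5 nM–500 µM) for 48 h. Proliferation was read by alamarBlue 4 h after addition (ex 560, em 590 nm) and dose-response fitted against DMSO control. GI50 <100 µM was recorded only if ≥50% reduction occurred at the highest concentration.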

HUVEC = test: Antiproliferative activity against human HUVEC cells after 48 hrs by alamar blue based fluorescence assay
Method in brief: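 HUVECs, passages 5–8, cultured in EGM-2 (EBM plus growth-factor bullet kit, 2% FBS). 2,500 cells were seeded 24 h, then incubated 48 h with compound at 0.5 nM–500 µM. alamarBlue was added and fluorescence read 4 h later at 560/590 nm; curves were fitted versus DMSO. GI50 <100 µM was listed only for ≥50% reduction at the top dose.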

[2] = Antiproliferative activity against human 92-1 cells after 48 hrs by alamar blue based fluorescence assay
Y79 = test: Antiproliferative activity against human Y79 cells after 48 hrs by alamar blue based fluorescence assay; details: Y79, 48 h
ARPE-19 = test: Antiproliferative activity against human ARPE19 cells after 48 hrs by alamar blue based fluorescence assay; details: ARPE-19, 48 h
Method in brief: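 ARPE19 cells grown in Ham's F-10 with 10% FBS and 1% pen-strep; 2,500 cells/well settled 24 h, then 48 h compound treatment over 0.5 nM–500 µM. alamarBlue fluorescence (560/590 nm) was read after 4 h; curves were fitted relative to DMSO. GI50 <100 µM was reported only where the highest concentration cut cell number by ≥50%.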

Compound	GI50 [1] [µM]	GI50 (HUVEC) [µM]	GI50 [2] [µM]	GI50 (Y79) [µM]	GI50 (ARPE-19) [µM]
COc1ccc(CC2COc3cc(OC)c(OC)c(OC)c3C2=O)cc1NC(=O)[C@H](Cc1ccc(OCCCC(=O)O)cc1)NC(=O)OC(C)(C)C (stereo not given in full)	0.0079	22	> 100	> 100	> 100
COc1ccc(CC2COc3cc(OCCCC(=O)NCCCOc4ccc(C(=O)c5ccc(OCc6cn(CCOCCOCCOCCNC(=O)CCCC[C@@H]7SC[C@@H]8NC(=O)N[C@@H]87)nn6)cc5)cc4)c(OC)c(OC)c3C2=O)cc1OC(=O)[C@H](Cc1ccccc1)NC(=O)OC(C)(C)C (stereo not given in full)	44	> 100	> 100	> 100	> 100
COc1ccc(CC2COc3cc(OC)c(OC)c(OC)c3C2=O)cc1OCC(=O)NCCCOc1ccc(C(=O)c2ccc(OCc3cn(CCOCCOCCOCCNC(=O)CCCC[C@@H]4SC[C@@H]5NC(=O)N[C@@H]54)nn3)cc2)cc1 (stereo not given in full)	0.072	> 100	> 100	> 100	> 100
COc1ccc(CC2COc3cc(OC)c(OC)c(OC)c3C2=O)cc1OC(=O)[C@H](Cc1ccc(OCC(=O)NCCCOc2ccc(C(=O)c3ccc(OCc4cn(CCOCCOCCOCCNC(=O)CCCC[C@@H]5SC[C@@H]6NC(=O)N[C@@H]65)nn4)cc3)cc2)cc1)NC(=O)OC(C)(C)C (stereo not given in full)	0.21	0.44	> 100	> 100	> 100
COc1ccc(CC2COc3cc(OC)c(OC)c(OC)c3C2=O)cc1OC(=O)[C@H](Cc1ccc(OCC(=O)O)cc1)NC(=O)OC(C)(C)C (stereo not given in full)	0.047	0.012	> 100	> 100	> 100
COc1ccc(CC2COc3cc(OC)c(OC)c(OC)c3C2=O)cc1NC(=O)[C@H](Cc1ccc(OCCCC(=O)NCCCOc2ccc(C(=O)c3ccc(OCc4cn(CCOCCOCCOCCNC(=O)CCCC[C@@H]5SC[C@@H]6NC(=O)N[C@@H]65)nn4)cc3)cc2)cc1)NC(=O)OC(C)(C)C (stereo not given in full)	42	> 100	> 100	> 100	> 100
